According to ChEMBL document CHEMBL3045952, “Design, synthesis, and fungicidal activity of novel analogues of pyrrolnitrin” (J Agric Food Chem, 2009):

Key:
Format in all cases: functional
Conditions in all cases: read-out: GI
Fusarium oxysporum [1] = experiment: Fungicidal activity against Fusarium oxysporum assessed as mycelium growth inhibition at 50 ug/mL by mycelium growth rate method
How it was run: (§1)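 In vitro mycelium growth rate method, with fenpiclonil as control. Compounds were tested at 50, 20 and 10 μg mL-1. Mycelial diameters were measured once the mycelia had grown completely. Inhibition (%) = (D1 − D2)/D1 × 100, where D1 is the mean mycelial diameter in the blank and D2 is the mean diameter with compound.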

Fusarium graminearum [2] = experiment: Fungicidal activity against Fusarium graminearum assessed as mycelium growth inhibition at 50 ug/mL by mycelium growth rate method; how it was run: as §1
[3] = system: Botryosphaeria berengeriana; experiment: Fungicidal activity against Botryosphaeria berengeriana assessed as mycelium growth inhibition at 50 ug/mL by mycelium growth rate method; how it was run: as §1
Fusarium oxysporum [4] = experiment: Fungicidal activity against Fusarium oxysporum assessed as mycelium growth inhibition at 10 ug/mL by mycelium growth rate method; how it was run: as §1
[5] = system: Botryosphaeria berengeriana; experiment: Fungicidal activity against Botryosphaeria berengeriana assessed as mycelium growth inhibition at 20 ug/mL by mycelium growth rate method; how it was run: as §1
Fusarium oxysporum [6] = experiment: Fungicidal activity against Fusarium oxysporum assessed as mycelium growth inhibition at 20 ug/mL by mycelium growth rate method; how it was run: as §1
Alternaria solani [7] = experiment: Fungicidal activity against Alternaria solani assessed as mycelium growth inhibition at 20 ug/mL by mycelium growth rate method; how it was run: as §1
[8] = system: Botryosphaeria berengeriana; experiment: Fungicidal activity against Botryosphaeria berengeriana assessed as mycelium growth inhibition at 10 ug/mL by mycelium growth rate method; how it was run: as §1
Alternaria solani [9] = experiment: Fungicidal activity against Alternaria solani assessed as mycelium growth inhibition at 50 ug/mL by mycelium growth rate method; how it was run: as §1
Mycosphaerella arachidis [10] = experiment: Fungicidal activity against Mycosphaerella arachidis assessed as mycelium growth inhibition at 20 ug/mL by mycelium growth rate method; how it was run: as §1
Fusarium graminearum [11] = experiment: Fungicidal activity against Fusarium graminearum assessed as mycelium growth inhibition at 10 ug/mL by mycelium growth rate method; how it was run: as §1
Mycosphaerella arachidis [12] = experiment: Fungicidal activity against Mycosphaerella arachidis assessed as mycelium growth inhibition at 50 ug/mL by mycelium growth rate method; how it was run: as §1
Alternaria solani [13] = experiment: Fungicidal activity against Alternaria solani assessed as mycelium growth inhibition at 10 ug/mL by mycelium growth rate method; how it was run: as §1
Fusarium graminearum [14] = experiment: Fungicidal activity against Fusarium graminearum assessed as mycelium growth inhibition at 20 ug/mL by mycelium growth rate method; how it was run: as §1
Mycosphaerella arachidis [15] = experiment: Fungicidal activity against Mycosphaerella arachidis assessed as mycelium growth inhibition at 10 ug/mL by mycelium growth rate method; how it was run: as §1

Row | Compound | inhibition of growth at 50 µg/mL (Fusarium oxysporum [1]) [%] | inhibition of growth at 50 µg/mL (Fusarium graminearum [2]) [%] | inhibition of growth at 50 µg/mL [3] [%] | inhibition of growth at 10 µg/mL (Fusarium oxysporum [4]) [%] | inhibition of growth at 20 µg/mL [5] [%] | inhibition of growth at 20 µg/mL (Fusarium oxysporum [6]) [%] | inhibition of growth at 20 µg/mL (Alternaria solani [7]) [%] | inhibition of growth at 10 µg/mL [8] [%] | inhibition of growth at 50 µg/mL (Alternaria solani [9]) [%] | inhibition of growth at 20 µg/mL (Mycosphaerella arachidis [10]) [%] | inhibition of growth at 10 µg/mL (Fusarium graminearum [11]) [%] | inhibition of growth at 50 µg/mL (Mycosphaerella arachidis [12]) [%] | inhibition of growth at 10 µg/mL (Alternaria solani [13]) [%] | inhibition of growth at 20 µg/mL (Fusarium graminearum [14]) [%] | inhibition of growth at 10 µg/mL (Mycosphaerella arachidis [15]) [%]
1 | O=[N+]([O-])c1cc(-c2ccccc2[N+](=O)[O-])cs1 | 0 | 25 | 20 | 0 | 9 | 0 | 16 | 0 | 22 | 16 | 1 | 20 | 6 | 7 | 8
2 | O=[N+]([O-])c1cc(-c2ccc(F)cc2[N+](=O)[O-])cs1 | 25 | 12 | 46 | 7 | 10 | 17 | 25 | 4 | 41 | 27 | 0 | 44 | 6 | 0 | 11
3 | O=[N+]([O-])c1cc(-c2cc(F)ccc2[N+](=O)[O-])cs1 | 28 | 16 | 27 | 0 | 8 | 10 | 16 | 0 | 35 | 22 | 0 | 33 | 0 | 0 | 0
4 | O=[N+]([O-])c1cc(-c2ccc(Cl)cc2[N+](=O)[O-])cs1 | 17 | 4 | 2 | 0 | 0 | 0 | 0 | 0 | 19 | 0 | 0 | 2 | 0 | 0 | 0
5 | O=[N+]([O-])c1cc(-c2c(Cl)cc(Cl)cc2[N+](=O)[O-])cs1 | 39 | 24 | 25 | 21 | 17 | 32 | 32 | 10 | 41 | 16 | 8 | 27 | 25 | 16 | 5
6 | O=[N+]([O-])c1cc(-c2cc(Cl)c(F)cc2[N+](=O)[O-])cs1 | 10 | 0 | 14 | 0 | 2 | 7 | 16 | 0 | 25 | 11 | 0 | 16 | 0 | 0 | 0
7 | O=[N+]([O-])c1cc(-c2c(Cl)cc(Cl)c(Cl)c2[N+](=O)[O-])cs1 | 4 | 0 | 24 | 0 | 10 | 0 | 26 | 0 | 34 | 20 | 0 | 35 | 17 | 0 | 5
8 | O=[N+]([O-])c1ccccc1-c1ccsc1[N+](=O)[O-] | 22 | 23 | 30 | 0 | 25 | 13 | 16 | 0 | 25 | 16 | 6 | 25 | 9 | 14 | 8
9 | O=[N+]([O-])c1cc(F)ccc1-c1ccsc1[N+](=O)[O-] | 17 | 0 | 14 | 0 | 4 | 7 | 25 | 0 | 48 | 0 | 0 | 16 | 9 | 0 | 0
10 | O=[N+]([O-])c1ccc(F)cc1-c1ccsc1[N+](=O)[O-] | 21 | 0 | 10 | 0 | 0 | 0 | 16 | 0 | 29 | 0 | 0 | 11 | 0 | 0 | 0
11 | O=[N+]([O-])c1cc(Cl)ccc1-c1ccsc1[N+](=O)[O-] | 17 | 0 | 25 | 0 | 10 | 0 | 0 | 0 | 9 | 0 | 0 | 0 | 0 | 0 | 0
12 | O=[N+]([O-])c1cc(Cl)cc(Cl)c1-c1ccsc1[N+](=O)[O-] | 28 | 0 | 27 | 10 | 17 | 14 | 32 | 2 | 38 | 11 | 0 | 27 | 16 | 0 | 0
13 | O=[N+]([O-])c1cc(F)c(Cl)cc1-c1ccsc1[N+](=O)[O-] | 39 | 20 | 42 | 14 | 36 | 28 | 54 | 12 | 61 | 5 | 0 | 18 | 48 | 4 | 0
14 | O=[N+]([O-])c1sccc1-c1c(Cl)cc(Cl)c(Cl)c1[N+](=O)[O-] | 22 | 0 | 40 | 0 | 13 | 0 | 26 | 0 | 34 | 25 | 0 | 40 | 0 | 0 | 5
